Measurements: ChEMBL document CHEMBL1153310, “New prostaglandin derivative for glaucoma treatment” (Bioorg Med Chem Lett, 2009)

Columns and labels:
Oryctolagus cuniculus [1] = test: Increase in glutathione levels in aqueous humor of carbomer-induced glaucomatous pigmented rabbit at 0.005%, topical administration continuously for 5 days by fluorimetry; format: functional, Aqueous humor of eyeball
How it was run: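 Carbomer-glaucomatous rabbits given daily topical 0.005% instillation for 5 days. Aqueous humour centrifuged at 100.000g, 4 °C for 30 min. Supernatant diluted in phosphate-EDTA buffer and reacted with o-phthaldialdehyde (1 mg/ml) for 15 min at room temperature. Fluorescence read at ex 350/em 420 nm against a GSH standard curve, in pmol/ml.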

Oryctolagus cuniculus [2] = test: Increase in glutathione levels in aqueous humor of normotensive pigmented rabbit at 0.005%, topical administration; format: functional, Aqueous humor of eyeball
How it was run: (§1)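 Normotensive rabbits given a single topical instillation at one of three dose levels. Aqueous humour centrifuged at 100.000g, 4 °C for 30 min. Supernatant diluted in phosphate-EDTA buffer and reacted with o-phthaldialdehyde (1 mg/ml) for 15 min at room temperature. Fluorescence read at ex 350/em 420 nm, calibrated with a GSH standard curve.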

Oryctolagus cuniculus [3] = test: Increase in cGMP levels in aqueous humor of carbomer-induced glaucomatous pigmented rabbit at 0.005%, topical administration continuously for 5 days by radioimmunoassay; format: functional, Aqueous humor of eyeball
How it was run: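 Aqueous humour taken after 5 days of daily topical instillation at 0.005%. Samples treated with 10% trichloroacetic acid and centrifuged. TCA extracted with 0.5 M tri-n-octylamine in 1,1,2-trichloro-1,2,2-trifluoroethane. cGMP quantified by radioimmunoassay using labelled cGMP.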

Oryctolagus cuniculus [4] = test: Effect on intraocular pressure in carbomer-induced glaucoma in pigmented rabbit assessed as AUC at 0.005%, single topical administration measured over 4 hrs by tonometry; settings: Eye
Oryctolagus cuniculus [5] = test: Effect on intraocular pressure in carbomer-induced glaucoma in pigmented rabbit assessed as AUC at 0.005%, topical administration continuously for 5 days; format: functional, organism-based; settings: Eye
How it was run: (§2)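 Glaucoma induced by carbomer injection into the anterior chamber; IOP checked every 30 min over the first 3 h, then at least three times daily until stabilized at high levels. Drug instilled topically, once (single-dose) or daily for 5 days (repeated). IOP measured by Tono-Pen tonometer; single-dose readings at 30, 60, 120 and 240 min; AUC in mm Hg h.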

Oryctolagus cuniculus [6] = test: Effect on intraocular pressure in carbomer-induced glaucoma in New Zealand albino rabbit assessed as AUC at 0.005%, topical administration measured after 4 hrs; format: functional, organism-based; set-up: time < 4 hr; settings: Eye; how it was run: as §2
Oryctolagus cuniculus [7] = test: Reduction in intraocular pressure in carbomer-induced glaucoma in pigmented rabbit at 0.005%, topical administration continuously for 5 days; format: functional, Eye; how it was run: as §2
Oryctolagus cuniculus [8] = test: Reduction in intraocular pressure in carbomer-induced glaucoma in pigmented rabbit at 0.005%, topical administration continuously for 2 days; format: functional, Eye; how it was run: as §2
Oryctolagus cuniculus [9] = test: Reduction in intraocular pressure in carbomer-induced glaucoma in pigmented rabbit at 0.005%, topical administration continuously for 4 days; format: functional, Eye; how it was run: as §2
Oryctolagus cuniculus [10] = test: Reduction in intraocular pressure in carbomer-induced glaucoma in pigmented rabbit at 0.005%, topical administration measured after 240 mins; format: functional, Eye; how it was run: as §2
Oryctolagus cuniculus [11] = test: Reduction in intraocular pressure in carbomer-induced glaucoma in pigmented rabbit at 0.005%, topical administration measured after 120 mins; format: functional, Eye; how it was run: as §2
Oryctolagus cuniculus [12] = test: Reduction in intraocular pressure in carbomer-induced glaucoma in pigmented rabbit at 0.005%, topical administration measured after 30 mins; format: functional, Eye; how it was run: as §2
Oryctolagus cuniculus [13] = test: Reduction in intraocular pressure in carbomer-induced glaucoma in albino rabbit at 0.005%, topical administration measured after 60 mins; format: functional, Eye; how it was run: as §2
Oryctolagus cuniculus [14] = test: Reduction in intraocular pressure in carbomer-induced glaucoma in pigmented rabbit at 0.005%, topical administration for 1 day; format: functional, Eye; how it was run: as §2
Oryctolagus cuniculus [15] = test: Reduction in intraocular pressure in carbomer-induced glaucoma in pigmented rabbit at 0.005%, topical administration continuously for 3 days; format: functional, Eye; how it was run: as §2
Oryctolagus cuniculus [16] = test: Reduction in intraocular pressure in carbomer-induced glaucoma in pigmented rabbit at 0.005%, topical administration measured after 60 mins; format: functional, Eye; how it was run: as §2
Oryctolagus cuniculus [17] = test: Reduction in intraocular pressure in carbomer-induced glaucoma in albino rabbit at 0.005%, topical administration measured after 120 mins; format: functional, Eye; how it was run: as §2
Oryctolagus cuniculus [18] = test: Reduction in intraocular pressure in carbomer-induced glaucoma in albino rabbit at 0.005%, topical administration measured after 240 mins; format: functional, Eye; how it was run: as §2
Oryctolagus cuniculus [19] = test: Reduction in intraocular pressure in carbomer-induced glaucoma in albino rabbit at 0.005%, topical administration continuously measured after […]; format: functional, Eye; how it was run: as §2
Oryctolagus cuniculus [20] = test: Reduction in intraocular pressure in carbomer-induced glaucoma in albino rabbit at 0.005%, topical administration measured after 30 mins; format: functional, Eye; how it was run: as §2
Oryctolagus cuniculus [21] = species on record: Oryctolagus cuniculus; test: Toxicity in New Zealand albino rabbit assessed as tolerability at 0.005% by Draize test; format: organism-based; settings: in vivo
How it was run: (§3)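 Ocular tolerability scored by Draize test in New Zealand albino rabbits at three concentrations, compared with placebo.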

Oryctolagus cuniculus [22] = species on record: Oryctolagus cuniculus; test: Toxicity in New Zealand albino rabbit assessed as tolerability at 0.01% by Draize test; format: organism-based; settings: in vivo; how it was run: as §3
Oryctolagus cuniculus [23] = test: Increase in glutathione levels in aqueous humor of normotensive pigmented rabbit at 0.01%, topical administration; format: functional, Aqueous humor of eyeball; how it was run: as §1
Oryctolagus cuniculus [24] = test: Increase in glutathione levels in aqueous humor of normotensive pigmented rabbit at 0.008%, topical administration; format: functional, Aqueous humor of eyeball; how it was run: as §1
Oryctolagus cuniculus [25] = species on record: Oryctolagus cuniculus; test: Toxicity in New Zealand albino rabbit assessed as tolerability at 0.008% by Draize test; format: organism-based; settings: in vivo; how it was run: as §3
Oryctolagus cuniculus [26] = test: Reduction in intraocular pressure in carbomer-induced glaucoma in pigmented rabbit at 0.005%, single topical administration measured over 4 hrs relative to latanoprost; set-up: scale not given: the % may be the effect or the level left
Oryctolagus cuniculus [27] = test: Reduction in intraocular pressure in carbomer-induced glaucoma in pigmented rabbit at 0.005%, topical administration continuously for 5 days relative to latanoprost; format: functional, Eye; set-up: scale not given: the % may be the effect or the level left; how it was run: as §2

CC(C)OC(=O)CCC/C=C\C[C@@H]1[C@@H](CC[C@@H](O)CCc2ccccc2)[C@H](O)C[C@@H]1O [LATANOPROST]
Activity (Oryctolagus cuniculus [1]): 36.44 pmol/mL | Activity (Oryctolagus cuniculus [2]): 38.7 pmol/mL | Activity (Oryctolagus cuniculus [3]): 71.8 fmol/mL | AUC (Oryctolagus cuniculus [4]): 109 mmHg.hr | AUC (Oryctolagus cuniculus [5]): 2660 mmHg.hr | AUC (Oryctolagus cuniculus [6]): 119 mmHg.hr

Oc1ccc(-c2cc(=S)ss2)cc1
Activity (Oryctolagus cuniculus [7]): 22 mmHg | Activity (Oryctolagus cuniculus [8]): 26 mmHg | Activity (Oryctolagus cuniculus [9]): 22.2 mmHg | Activity (Oryctolagus cuniculus [10]): 23.5 mmHg | Activity (Oryctolagus cuniculus [11]): 26 mmHg | Activity (Oryctolagus cuniculus [12]): 30 mmHg | Activity (Oryctolagus cuniculus [13]): 28 mmHg | Activity (Oryctolagus cuniculus [14]): 26.7 mmHg | Activity (Oryctolagus cuniculus [15]): 23 mmHg | Activity (Oryctolagus cuniculus [16]): 29 mmHg | Activity (Oryctolagus cuniculus [17]): 26.2 mmHg | Activity (Oryctolagus cuniculus [1]): 60.4 pmol/mL | Activity (Oryctolagus cuniculus [2]): 58.3 pmol/mL | Activity (Oryctolagus cuniculus [18]): 25.2 mmHg | Activity (Oryctolagus cuniculus [3]): 122 fmol/mL | Activity (Oryctolagus cuniculus [19]): 25 mmHg | Activity (Oryctolagus cuniculus [20]): 29.5 mmHg

O=C(CCC/C=C\C[C@@H]1[C@@H](CC[C@@H](O)CCc2ccccc2)[C@H](O)C[C@@H]1O)Oc1ccc(-c2cc(=S)ss2)cc1
Activity (Oryctolagus cuniculus [21]): Non-toxic | Activity (Oryctolagus cuniculus [22]): Non-toxic | Activity (Oryctolagus cuniculus [23]): 82.89 pmol/mL | Activity (Oryctolagus cuniculus [24]): 69.83 pmol/mL | Activity (Oryctolagus cuniculus [1]): 65.27 pmol/mL | Activity (Oryctolagus cuniculus [2]): 60.04 pmol/mL | Activity (Oryctolagus cuniculus [25]): Non-toxic | Activity (Oryctolagus cuniculus [26]): 30.8% | Activity (Oryctolagus cuniculus [3]): 118 fmol/mL | AUC (Oryctolagus cuniculus [4]): 75.2 mmHg.hr | AUC (Oryctolagus cuniculus [5]): 2090 mmHg.hr | Activity (Oryctolagus cuniculus [27]): 27% | AUC (Oryctolagus cuniculus [6]): 106 mmHg.hr
